Active and inactive are the calls of the source. The calls are words filed in the database; no cut-off is given here.
Columns and labels:
[1] = Activation of cellular function of human neutrophils assessed as induction of chemotactic activity at 0.01 uM; assay type: functional, cell-based; conditions: Neutrophil
Procedure, shortened: (§1)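 48-well microchemotaxis chamber with peptide in the lower compartment, diluted from 10^-2 M DMSO stock into KRPG with 1 mg/mL BSA; tested 10^-12 to 10^-5 M. Filter migration was scored by the leading-front method. Chemotactic index = (migration to attractant − migration to buffer)/migration to buffer. Five experiments, duplicate.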

Neutrophil = assay: Ratio of compound to fMLP-OMe potency for induction of chemotactic activity in human neutrophils; assay type: functional
[2] = Activation of cellular function of human neutrophils assessed as chemotactic index at 0.01 uM; assay type: functional, cell-based; conditions: Neutrophil; procedure, shortened: as §1
[3] = Activation of cellular function of cytochalasin B-pretreated human neutrophils assessed as induction of superoxide anion production at 10 uM by microplate-based assay; assay type: functional, cell-based; conditions: Neutrophil
Procedure, shortened: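 Microplate ferricytochrome c reduction, superoxide dismutase-inhibitable, in KRPG. Wells held 4 × 10^5 neutrophils and 100 nmol cytochrome c. Cells were pre-incubated with cytochalasin B for 5 min. Peptide (10^-10 to 10^-4 M) was added at zero time at 37 °C. A550 minus A468 was converted to nmol O2− using ε 18.5 mM^-1 cm^-1. Five experiments, duplicate.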

[4] = Activation of cellular function of cytochalasin B-pretreated human neutrophils assessed as induction of lysozyme release at 1 uM after 15 mins by microplate-based assay; assay type: functional, cell-based; conditions: Neutrophil
Procedure, shortened: (§2)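 Neutrophils from heparinized peripheral blood of fasting healthy donors (dextran sedimentation, Ficoll-Paque, hypotonic NH4Cl lysis), resuspended in KRPG pH 7.4 with 1 mM MgCl2 and CaCl2. Pre-incubated with cytochalasin B for 15 min at 37 °C, then given peptide (final 10^-10 to 10^-4 M) for 15 min at 37 °C. After centrifugation, lysozyme was read by Micrococcus lysodeikticus lysis rate at 465 nm, as net % of Triton X-100 total. Five experiments, duplicate.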

[5] = Activation of cellular function of cytochalasin B-pretreated human neutrophils assessed as maximal induction of lysozyme release at 10 uM after 15 mins by microplate-based assay; assay type: functional, cell-based; conditions: Neutrophil; procedure, shortened: as §2
[6] = Activation of cellular function of human neutrophils assessed as chemotactic index at 0.000001 to 10 uM; assay type: functional, cell-based; conditions: Neutrophil; procedure, shortened: as §1

| Compound | Activity [1] | Ratio (Neutrophil) | Ratio [2] | Activity [3] | Efficacy [4] | Activity [5] | Ratio [6] |
| --- | --- | --- | --- | --- | --- | --- | --- |
| COC(=O)C[C@H](NCCCC[C@H](NC(=O)[C@H](Cc1ccccc1)NC(=O)[C@H](CC(C)C)NC(=O)[C@H](CCSC)NC=O)C(=O)OC)C(=O)N[C@@H](Cc1ccccc1)C(=O)N[C@@H](CC(C)C)C(=O)N[C@H](C=O)CCSC | Active | 10 | 0.9 | Active | 20% | Active | 0.95 |
| COC(=O)[C@H](CCCCN[C@@H](Cc1ccccc1)C(=O)N[C@@H](CC(C)C)C(=O)N[C@H](C=O)CCSC)NC(=O)[C@H](CCCCN[C@@H](Cc1ccccc1)C(=O)N[C@@H](CC(C)C)C(=O)N[C@H](C=O)CCSC)NC(=O)[C@H](Cc1ccccc1)NC(=O)[C@H](CC(C)C)NC(=O)[C@H](CCSC)NC=O | Active | 10 | 0.9 | Active | 40% | Active | 0.95 |
| COC(=O)[C@H](CCCCN[C@@H](Cc1ccccc1)C(=O)N[C@@H](CC(C)C)C(=O)N[C@H](C=O)CCSC)NC(=O)[C@H](Cc1ccccc1)NC(=O)[C@H](CC(C)C)NC(=O)[C@H](CCSC)NC=O | Active | 10 | – | Active | 40% | Active | – |
| COC(=O)[C@H](Cc1ccccc1)NC(=O)[C@H](CC(C)C)NC(=O)[C@H](CCSC)NC=O | – | – | 1.05 | – | 60% | – | 1.05 |

Source: ChEMBL document CHEMBL1154274, “Oligomeric formylpeptide activity on human neutrophils” (2009)
